Test results from ChEMBL document CHEMBL4049390, “Combination of amino acid/dipeptide with ligustrazine-betulinic acid as antitumor agents” (Eur J Med Chem, 2017).
Activity calls are given as the source filed them. The rule behind the calls is not given here.

Legend:
HT-29 [1] = test: Potency index, ratio of cisplatin IC50 to compound IC50 for human HT-29 cells; assay type: functional
Outline: (§1)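 Ratios were calculated from MTT IC50 values (72 h exposure, A490 read-out, n = 3). Potency index = cisplatin IC50 / compound IC50. Therapeutic index = MDCK IC50 / tumour-line IC50.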

HT-29 [2] = test: Antiproliferative activity against human HT-29 cells after 72 hrs by MTT assay; assay type: functional, cell-based; details: HT-29, 72 h
Outline: (§2)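 MTT assay. Log-phase cells were seeded at 3×10^3 cells/well and left overnight, then exposed to serial dilutions of compound (DMSO solutions) for 72 h in RPMI 1640 with 10% heat-inactivated FBS at 37 °C, 5% CO2. MTT (5 mg/mL, 20 µL) was added for 4 h at 37 °C and the formazan dissolved in DMSO. A490 was read. % inhibition = (1 − sample OD/control OD)×100; IC50 is the 50% growth-inhibition concentration. Triplicates, n = 3 independent experiments.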

HepG2 [3] = test: Induction of apoptosis in human HepG2 cells assessed as disruption of mitochondrial membrane potential by measuring mean fluorescence intensity at 3 uM after 72 hrs by Rh123 staining based flow cytometry (reference value: 26410); assay type: functional
A549 [4] = test: Antiproliferative activity against human A549 cells after 72 hrs by MTT assay; assay type: functional, cell-based; details: A549, 72 h; outline: as §2
HepG2 [5] = test: Induction of apoptosis in human HepG2 cells assessed as late apoptotic cells at 3 uM after 72 hrs by Annexin-V-FITC/propidium iodide staining based flow cytometry (reference value: 2.6%); assay type: functional
HepG2 [6] = test: Induction of apoptosis in human HepG2 cells assessed as early apoptotic cells at 3 uM after 72 hrs by Annexin-V-FITC/propidium iodide staining based flow cytometry (reference value: 3.7%); assay type: functional
HepG2 [7] = test: Induction of apoptosis in human HepG2 cells assessed as late apoptotic cells at 4 uM after 72 hrs by Annexin-V-FITC/propidium iodide staining based flow cytometry (reference value: 2.6%); assay type: functional
HepG2 [8] = test: Induction of apoptosis in human HepG2 cells assessed as disruption of mitochondrial membrane potential by measuring mean fluorescence intensity after 72 hrs by Rh123 staining based flow cytometry; assay type: functional, cell-based
Outline: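 Mitochondrial potential: HepG2 cells (1×10^5/well, 6-well) were grown 24 h, then exposed at 2, 3 or 4 µM for 72 h. Cells were trypsinised, washed in cold PBS and loaded with 10 µg/mL rhodamine 123 for 30 min at 37 °C. After washing, flow cytometry was run (ex 488/em 530 nm); the read-out is mean fluorescence intensity.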

HepG2 [9] = test: Induction of apoptosis in human HepG2 cells assessed as early apoptotic cells at 2 uM after 72 hrs by Annexin-V-FITC/propidium iodide staining based flow cytometry (reference value: 3.7%); assay type: functional
HepG2 [10] = test: Induction of apoptosis in human HepG2 cells assessed as nuclear fragmentation at 1.5 to 6 uM after 72 hrs by Giemsa staining based fluorescent microscopic method; assay type: functional, cell-based
Outline: (§3)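 HepG2 cells were seeded at 4×10^3 cells/well in 6-well plates overnight, then treated at 1.5, 3 or 6 µM for 72 h. Cells were washed in PBS, fixed in cold methanol, stained with 6% Giemsa for 5 min, rinsed with water and dried. Morphology was examined microscopically at 200×, with apoptotic cells marked in representative fields.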

HepG2 [11] = test: Induction of apoptosis in human HepG2 cells assessed as cell shrinkage at 1.5 uM after 72 hrs by Giemsa staining based fluorescent microscopic method; assay type: functional; outline: as §3
HepG2 [12] = test: Induction of apoptosis in human HepG2 cells assessed as necrotic cells at 4 uM after 72 hrs by Annexin-V-FITC/propidium iodide staining based flow cytometry (reference value: 0.5%); assay type: functional
HeLa = test: Antiproliferative activity against human HeLa cells after 72 hrs by MTT assay; assay type: functional, cell-based; outline: as §2
HepG2 [13] = test: Induction of apoptosis in human HepG2 cells assessed as viable cells at 2 uM after 72 hrs by Annexin-V-FITC/propidium iodide staining based flow cytometry (reference value: 93.2%); assay type: functional; details: HepG2, 72 h, read-out: Activity
A549 [14] = test: Potency index, ratio of cisplatin IC50 to compound IC50 for human A549 cells; assay type: functional; outline: as §1
MDCK = test: Antiproliferative activity against MDCK cells after 72 hrs by MTT assay; assay type: cell-based; details: Canis lupus familiaris; outline: as §2
HepG2 [15] = test: Induction of apoptosis in human HepG2 cells assessed as necrotic cells at 3 uM after 72 hrs by Annexin-V-FITC/propidium iodide staining based flow cytometry (reference value: 0.5%); assay type: functional
HepG2 [16] = test: Induction of apoptosis in human HepG2 cells assessed as nuclear fragmentation after 72 hrs by DAPI staining based fluorescent microscopic method; assay type: functional, cell-based
Outline: (§4)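 HepG2 cells were plated at 4×10^3 cells/well in six-well plates and grown 12 h, then treated at 1.5, 3 or 6 µM for 72 h. Cells were washed in PBS, fixed in 4% paraformaldehyde and stained with 1 mg/mL DAPI for 1 min in the dark. Nuclei were viewed by fluorescence microscopy at 200×.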

HepG2 [17] = test: Induction of apoptosis in human HepG2 cells assessed as increase in intracellular calcium level by measuring mean fluorescence intensity at 4 uM after 72 hrs by Fluo-3AM dye based flow cytometry (reference value: 1992); assay type: functional
Outline: (§5)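 HepG2 cells at 1×10^5 cells/well were grown 24 h, then treated with compound for 72 h. Cells were harvested, washed in cold PBS and resuspended in HBSS containing 10 µM Fluo-3 AM for 30 min at 37 °C in the dark. Flow cytometry used 488 nm excitation; the read-out was mean fluorescence intensity against an untreated control.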

HepG2 [18] = test: Induction of apoptosis in human HepG2 cells assessed as nuclear condensation after 72 hrs by DAPI staining based fluorescent microscopic method; assay type: functional, cell-based; outline: as §4
HepG2 [19] = test: Induction of apoptosis in human HepG2 cells assessed as increase in intracellular calcium level by measuring mean fluorescence intensity at 2 uM after 72 hrs by Fluo-3AM dye based flow cytometry (reference value: 1992); assay type: functional; outline: as §5
HepG2 [20] = test: Induction of apoptosis in human HepG2 cells assessed as nuclear condensation at 6 uM after 72 hrs by Giemsa staining based fluorescent microscopic method; assay type: functional, cell-based; outline: as §3
HepG2 [21] = test: Induction of apoptosis in human HepG2 cells assessed as viable cells at 4 uM after 72 hrs by Annexin-V-FITC/propidium iodide staining based flow cytometry (reference value: 93.2%); assay type: functional; details: HepG2, 72 h, read-out: Activity
HepG2 [22] = test: Induction of apoptosis in human HepG2 cells assessed as formation of apoptotic bodies after 72 hrs by DAPI staining based fluorescent microscopic method; assay type: functional, cell-based; outline: as §4
HepG2 [23] = test: Induction of apoptosis in human HepG2 cells assessed as necrotic cells at 2 uM after 72 hrs by Annexin-V-FITC/propidium iodide staining based flow cytometry (reference value: 0.5%); assay type: functional
HepG2 [24] = test: Potency index, ratio of cisplatin IC50 to compound IC50 for human HepG2 cells; assay type: functional; outline: as §1
HepG2 [25] = test: Induction of apoptosis in human HepG2 cells assessed as increase in intracellular calcium level by measuring mean fluorescence intensity at 3 uM after 72 hrs by Fluo-3AM dye based flow cytometry (reference value: 1992); assay type: functional; outline: as §5
HepG2 [26] = test: Induction of apoptosis in human HepG2 cells assessed as early apoptotic cells at 4 uM after 72 hrs by Annexin-V-FITC/propidium iodide staining based flow cytometry (reference value: 3.7%); assay type: functional

With `C=C(C)[C@@H]1CC[C@]2(C(=O)OCc3nc(C)c(C)nc3C)CC[C@]3(C)[C@H](CC[C@@H]4[C@@]5(C)CC[C@H](OC(=O)[C@H](C)NC(=O)CNC)C(C)(C)[C@@H]5CC[C@]43C)[C@@H]12` the “Ratio IC50” value (HT-29 [1]) was 2, the IC50 (HT-29 [2]) was 1700 nM and the Flu intensity (HepG2 [3]) was 5411. The IC50 (A549 [4]) was 3250 nM, the Activity (HepG2 [5]) was 6.5% and the Activity (HepG2 [6]) was 11.3%. For the same compound, the Activity (HepG2 [7]) was 6.9%, the Activity (HepG2 [8]) was “Dose-dependent effect” and the Activity (HepG2 [9]) was 6.1%. The Activity (HepG2 [10]) was “Active”, the Activity (HepG2 [11]) was “Active” and the Activity (HepG2 [12]) was 1%. For the same compound, the IC50 (HeLa) was 1740 nM, the viability at 2 µM (HepG2 [13]) was 88% and the “Ratio IC50” value (A549 [14]) was 2. The IC50 (MDCK) was 10800 nM, the Activity (HepG2 [15]) was 1.2% and the Activity (HepG2 [16]) was “Dose-dependent effect”. For the same compound, the Flu intensity (HepG2 [17]) was 6353, the Activity (HepG2 [18]) was “Dose-dependent effect” and the Flu intensity (HepG2 [19]) was 2743. For the same compound, the Activity (HepG2 [20]) was “Active”, the viability at 4 µM (HepG2 [21]) was 62.2% and the Activity (HepG2 [22]) was “Dose-dependent effect”. The Activity (HepG2 [23]) was 1.1%, the “Ratio IC50” value (HepG2 [24]) was 2 and the Flu intensity (HepG2 [25]) was 3760. For the same compound, the Activity (HepG2 [26]) was 29.9%.
